High-throughput results from PubChem BioAssay.
DTT redox prof: compounds producing H2O2 with reducing agent – biochemical, NIH compound library profiling, artefact control for MLSCN library redox annotation, primary screen. DTT-dependent redox cycling H2O2, phenol red/HRP absorbance; 100% = 100 µM peroxide control, 0% = buffer. activation, % at 10 µM. 200,000 tested, 0.03% active;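 active = activation of at least 50% relative to the plate's high and low controls in the primary single-dose screen; inactive = activation below 50%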;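 also: compound incubated with DTT at 0.8 mM final as the reducing agent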
Lmaj promast: inhibitors of Leishmania major promastigote growth; Leishmania major promastigotes, resazurin fluorescence viability; inhibition, % at 10 µM; 200,000 tested, 9% active; AID 1063; in the data active = inhibition above about 50%;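 also: promastigotes grown with compound for 44 hours at 28 °C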
T cruzi repl: T. cruzi replication inhibition. 300,000 tested, 1.4% active. T. cruzi beta-gal in NIH3T3, luminescence, 90 h. inhibition, % (concentration not given with the values);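 active = mean inhibition across valid replicates above about 55%, limit read from the data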;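 also: signal also drops with host cell toxicity which is not excluded here; higher percent means less beta-gal luminescence so fewer parasites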
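Incubation – ≥90 h infection period, 3 h prior cell attachment · System – NIH/3T3 fibroblasts plus reporter T. cruzi · Doses – compound pinned at 50 nL/well, DMSO · Read-out basis – percent inhibition of parasite-derived β-gal signal · Signal – luminescent β-galactosidase signal after 60 min lysis · Also added – 5000 T. cruzi trypomastigotes/well · Medium – Low-serum DMEM with 2% FBS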
Lipid droplet: modulators of hepatic lipid droplet formation | AML12 mouse hepatocytes, oleate lipid droplets, BODIPY imaging | inhibition, % at 6.5 µM | 240,000 tested, 0.4% active | AID 1656;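 active = lipid droplet intensity inhibited by at least 50%, with more than 500 cells counted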
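Assay system: AML12 mouse liver cells | Compound: 6.5 µM single-point dosing | Schedule: Overnight exposure | Technique: Fluorescence imaging, 20x objective, two fields per well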
MPTP block: blocks calcium-induced mitochondrial swelling; isolated mouse mitochondria, Ca2+ swelling absorbance, 30 min; inhibition, % at 10 µM; AID 602449; 360,000 tested, 1.4% active;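 active = inhibition of 50% or more, scaled per plate between neutral and stimulator controls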
Numbers stand for hits; n = inactive; x = not tested or not shown; ! = a repeat was not active. Shown is part of a subset that was picked to be rich in hits.

SMILES	DTT redox prof	Lmaj promast	T cruzi repl	Lipid droplet	MPTP block
O=C(CN(C1CCCCC1)C1CCCCC1)N1CCc2ccccc2C1	n	64	n	n	n
CCOCCCNC(=O)c1ccc(N2CCCC2)c(NS(=O)(=O)c2ccc(C)cc2)c1	n	n	n	n	n
COc1cc2c(C(=O)N3CCN(c4cccc(Cl)c4)CC3)cn(CC(C)C)c(=O)c2cc1OC	n	58	n	n	n
COc1cc2c(cc1NC(=O)CSc1ccccc1)oc1ccccc12	n	n	n	n	n
O=C1NC[C@@H](CCCCN2CCN(CCc3ccc(O)cc3)C(=O)C2=O)N(CCc2ccc(O)cc2)C1=O	x	x	x	x	n
CC1CCN(C(C)C(=O)Nc2ccccc2-c2ccccc2)CC1 (stereo unspecified)	n	51.0	n	x	n
CCn1cnc2cc(NC(=O)COc3ccc(C)cc3)ccc21	x	x	x	x	n
N#CC1=C(S)N(c2ccccc2)C(c2cccs2)NC1=O (stereo unspecified)	n	n	n	n	n
O=[N+]([O-])CC(c1ccccc1)c1c[nH]c2ccccc12 (stereo unspecified)	x	x	n	x	n
Cc1ccc(CC(=O)NNC(=O)c2cccs2)cc1C	x	x	x	x	n
O=C(N/N=C/c1cc(Cl)ccc1O)C(=O)Nc1ccccc1OC(F)(F)C(F)F	n	99	x	n	n
COC(=O)CC1(CC(N)=O)SCCS1	x	x	x	x	n
Cc1cccc(NC(=O)CCN2CC(C)OC(C)C2)c1 (stereo unspecified)	n	89	n	x	n
Cc1ccc(OCCCCN2CCCCC2)c(C)c1	x	x	n	n	n
CCOc1cccc(N(C(=O)C2COc3ccccc3O2)C(C(=O)NC2CCCCC2)c2ccc(O)cc2)c1 (stereo unspecified)	n	82	n	n	n
Cc1c(O)cccc1C(=O)N[C@@H](CSc1ccccc1)[C@H](O)CN1C[C@H]2CCCC[C@H]2C[C@H]1C(=O)NC(C)(C)C	x	x	67!	n	n
O=C(c1cccs1)N1C[C@H](n2cc(C3CC3)nn2)[C@@H](O)C[C@@H]1c1ccc(Cl)cc1	x	x	x	x	n
Cc1cccc(C(=O)N2CCNC(=O)C2CC(=O)Nc2cccc(Cl)c2)c1 (stereo unspecified)	x	x	n	n	n
COc1ccc(C(C(=O)NCc2ccc(F)cc2)N(C(=O)c2csnn2)C2CC2)cc1 (stereo unspecified)	x	x	n	n	n
CCN(CC)S(=O)(=O)c1ccc(N2CCOCC2)c(NC(=O)Cc2cccc3ccccc23)c1	n	95	n	n	n
COc1ccc(N=Nc2n(C)c3ccccc3[n+]2C)cc1	x	x	63.8	n	x
O=C(CSc1nc2c(sc3ccccc32)c(=O)n1CCCN1CCCC1)NCc1ccco1	n	95	n	n	n
Cc1ccc(-c2cnc(NCc3cc4c(cc3[N+](=O)[O-])OCO4)n2C)cc1C	n	94.6	n	n	n
Cc1ccc2sc(N(CCCN(C)C)C(=O)c3ccc(Br)s3)nc2c1C	n	94.9	69.7	n	n
CCCNC(=O)C1(C)CCN(Cc2ccc(-n3ccnc3)cc2)C1 (stereo unspecified)	x	x	x	x	n
SMILES	DTT redox prof	Lmaj promast	T cruzi repl	Lipid droplet	MPTP block
N#C/C(=C\c1cccn1-c1ccccc1)C(=O)NC1CCCCC1	n	n	n	n	n
CC(=O)c1ccc(N2CCN(c3ccc(S(=O)(=O)NCCCN(C)C)cc3[N+](=O)[O-])CC2)cc1	n	100	n	n	n
COCc1cc(=O)n2[nH]c(-c3cccc(Br)c3)cc2n1	n	100	n	n	n
c1ccc(COc2ccc(CN3CCN(c4ccccn4)CC3)cc2)cc1	n	95	n	n	n
O=[N+]([O-])c1ccc(NCCNS(=O)(=O)c2ccccc2)c(C(F)(F)F)c1	n	79	n	x	n
CCOC(=O)C1=C(N)OC(CCl)=C(C#N)C1c1ccsc1 (stereo unspecified)	n	57	n	n	n
CCOC(=O)N/N=C\c1ccc(-c2cc(Cl)ccc2Cl)o1	n	n	n	n	n
CCOc1ccc(NC(=O)C2CCCN(S(=O)(=O)c3c(C)noc3C)C2)cc1 (stereo unspecified)	x	x	n	n	n
Cc1ccc(OCCN2C(=O)c3ccccc3C2=O)c([N+](=O)[O-])c1	n	n	n	n	n
CSc1ccc(CNc2ccc(C)cc2)cc1	n	100	n	x	n
Cc1cccc(Nc2nnc(SCC(=O)NC(=O)Nc3ccc4c(c3)OCCO4)s2)c1	n	n	n	n	n
O=C(Nc1ccc(F)cc1)C1CCCN(C2=NS(=O)(=O)c3ccccc32)C1 (stereo unspecified)	x	x	x	x	n
O=C(COC(=O)c1ccccc1Br)NCc1ccccc1	n	60	n	n	n
CC(C)OC(=O)c1c(N)n(CCCN2CCOCC2)c2nc3ccccc3nc12	n	n	n	n	n
COc1ccc(-c2cn(CCO)c(-c3ccncc3)n2)cc1	x	x	x	x	n
Cc1ccc(S(=O)(=O)NN=C2CC3CCC2(C)C3(C)C)cc1 (stereo unspecified)	x	x	x	x	n
CCOc1cc(NC(=S)Nc2ccccc2OC)c(OCC)cc1NC(=O)c1ccccc1C	n	97	n	x	n
Cc1ccc(C)c(NC(=S)NC(NC(=O)Cc2ccccc2)C(Cl)(Cl)Cl)c1 (stereo unspecified)	n	n	n	n	n
Oc1c(N=NC(=S)Nc2ccccc2F)c2ccccc2n1Cc1cccc(Cl)c1	n	83.0	57.4	n	n
CCOc1ccc(OCC)c(-c2c(=O)n(OCc3ccccc3Br)c3ccccc3[n+]2[O-])c1	n	71	n	x	n
C/C=C\C(=O)Nc1cccc(C2=NOC3(C2)C[C@@H](C(N)=O)N(C(=O)c2ccc(OC)cc2)C3)c1 (stereo partly specified)	x	x	n	x	x
C=C1c2ccccc2NC(=S)N1Cc1ccc2c(c1)OCO2	n	n	n	n	n
CN(C)N1C(N)=C(C#N)C(c2ccsc2)C2=C1CC(C)(C)CC2=O (stereo unspecified)	n	n	n	n	n
Cc1ccccc1N(CC(=O)N/N=C/c1ccc(N(C)C)cc1)C(=O)c1ccccc1	n	98.6	n	n	n
O=C1CCC([N+](=O)[O-])C(c2ccc(-c3ccccc3)cc2)N1 (stereo unspecified)	x	x	n	x	n
SMILES	DTT redox prof	Lmaj promast	T cruzi repl	Lipid droplet	MPTP block
CN(C)c1ccc(C(CNC(=O)c2ccc(C#N)cc2)c2c[nH]c3ccccc23)cc1 (stereo unspecified)	n	n	n	n	n
CCOC(=O)C1=C(C)N=c2s/c(=C\c3ccncc3)c(=O)n2C1c1ccc2c(c1)OCO2 (stereo unspecified)	n	99	n	n	n
Cc1ccc(OCC(=O)N/N=C/C=C/c2ccco2)cc1	n	76	n	x	n
CC(=O)Nc1ccc(NC(=O)Cc2sc(-c3cccnc3)nc2-c2ccc(C)cc2)cc1	n	n	70	n	n
COc1ccccc1Nc1nc(-c2sc(NC(=O)C(C)(C)C)nc2C)cs1	n	100	n	x	n
CCOC(=O)N1CCN(C(=O)CSCC(=O)Nc2nc(-c3ccc(OC)cc3)cs2)CC1	n	n	n	n	n
